Drawing on ChEMBL document CHEMBL1157337, “Interference by naturally occurring fatty acids in a noncellular enzyme-based aromatase bioassay” (J Nat Prod, 2006), this text covers activity and IC50 for twelve compounds.

Molecules are shown by their SMILES.

Test [1] has as its target T1, Aromatase (Homo sapiens, UniProt P11511).
T1 sequence (P11511 whole entry): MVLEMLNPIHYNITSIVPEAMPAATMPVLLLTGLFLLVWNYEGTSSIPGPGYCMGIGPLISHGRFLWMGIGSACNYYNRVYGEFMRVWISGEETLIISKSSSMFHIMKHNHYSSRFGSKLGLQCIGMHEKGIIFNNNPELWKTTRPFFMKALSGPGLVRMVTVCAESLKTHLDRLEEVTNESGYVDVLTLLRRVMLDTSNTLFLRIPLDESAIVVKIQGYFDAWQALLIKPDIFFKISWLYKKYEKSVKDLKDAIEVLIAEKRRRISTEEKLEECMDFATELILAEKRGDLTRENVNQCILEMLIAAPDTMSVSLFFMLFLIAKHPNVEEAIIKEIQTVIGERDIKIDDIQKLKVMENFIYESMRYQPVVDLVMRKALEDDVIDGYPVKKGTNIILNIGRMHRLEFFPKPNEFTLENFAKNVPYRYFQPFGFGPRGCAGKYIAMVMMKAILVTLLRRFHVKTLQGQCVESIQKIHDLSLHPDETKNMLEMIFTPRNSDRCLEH
The test is described as follows: Inhibition of aromatase in human placental microsomes at 20 ug/ml by radiometric method relative to control. On the set-up: species or system Placenta; scale not given: the % may be the effect or the level left. To be noted: read-out: Activity. In outline: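 Human term placental microsomes (50 µg) with sample at 20 µg/mL, 100 nM [1β-3H]androstenedione, 0.1 M K phosphate pH 7.0, 5% propylene glycol, NADPH-regenerating system; 37 °C, 15 min, CHCl3 quench and extraction; aqueous 3H2O counted; triplicate.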

The target in test [2] is T1, Aromatase. Kind of test: Inhibition of aromatase in human placental microsomes by radiometric method. Details: species or system Placenta. In outline: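 Placental microsomal aromatase (50 µg), 100 nM [1β-3H]androstenedione, pH 7.0 phosphate buffer, 5% propylene glycol, NADPH-regenerating system, 37 °C for 15 min; 3H2O in the aqueous phase counted after CHCl3 extraction, boiled-enzyme background. Eight inhibitor concentrations spanning 1–100 µM; IC50 by nonlinear regression.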

The target of test [3] is T1, Aromatase. Kind of test: Inhibition of aromatase in human SKBR3 cells at 100 uM relative to control. Format: cell-based. On the set-up: scale not given: the % may be the effect or the level left. The settings on record: SK-BR-3, human; read-out: Activity. In a few lines: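 Test agents at 100 µM on aromatase-overexpressing SK-BR-3 cells in T-25 flasks, serum-free DMEM/F12 with albumin/transferrin/insulin, triplicate, 24 h exposure (0.1% DMSO negative control, 10 nM letrozole positive control). Medium replaced with 50 nM androstenedione plus 2 µCi [1β-3H]androstenedione, 6 h; released 3H2O scintillation-counted, corrected for blanks and DNA-based cell count; percent control activity.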

Test [4] has as its target T1, Aromatase. Kind of test: Inhibition of aromatase in human SKBR3 cells at 10 nM relative to control. To be noted: SK-BR-3, human; read-out: Activity. Format: cell-based. Details: scale not given: the % may be the effect or the level left. In outline:
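SK-BR-3 human breast cancer cells (aromatase-overexpressing), grown subconfluent in T-25 flasks, medium switched to serum-free DMEM/F12 with albumin, transferrin, insulin; treated in triplicate 24 h (0.1% DMSO negative control). Then 50 nM androstenedione plus 2 µCi [1β-3H]androstenedione for 6 h; 3H2O counted after TCA, CHCl3 and charcoal cleanup; normalized to DNA-determined cell number, expressed as percent control activity.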

As a reminder, the IC50 is the midpoint of a concentration-inhibition curve. Turning to `CCCCC/C=C\C/C=C\C/C=C\C/C=C\CCCC(=O)O` [ARACHIDONIC ACID], the activity at 20 µg/mL on Aromatase [1] is 11.5%. For the same compound, half-maximal inhibition on Aromatase [2] (IC50) required 28.2 µM. In addition, the activity at 100 µM at Aromatase [3] is 147%.

Regarding `CC/C=C\C/C=C\C/C=C\C/C=C\C/C=C\C/C=C\CCC(=O)O` [DOCONEXENT], the activity at 20 µg/mL at Aromatase [1] was determined as 12.4%. Also, inhibition at Aromatase [2] was half-maximal at 33.2 µM (IC50). Besides, the activity at 100 µM on Aromatase [3] was 98.2%.

On to `CC/C=C\C/C=C\C/C=C\C/C=C\C/C=C\CCCCCC(=O)O` [DOCOSAPENTAENOIC ACID], for which the activity at 20 µg/mL on Aromatase [1] was found to be 15.7%. The IC50 on Aromatase [2] was found to be 16.8 µM. Also, the activity at 100 µM on Aromatase [3] is 94.4%.

As to `CC/C=C\C/C=C\C/C=C\C/C=C\C/C=C\CCCC(=O)O` [ICOSAPENT], the activity at 20 µg/mL at Aromatase [1] turned out to be 30.2%. Further, at Aromatase [2], the half-maximal inhibitory concentration (IC50) is 53.2 µM. The activity at 100 µM on Aromatase [3] was 138%.

In the case of `N#Cc1ccc(C(c2ccc(C#N)cc2)n2cncn2)cc1` [LETROZOLE], the activity at 0.01 µM at Aromatase [4] stood at 3.9%.

Consider `CCCCC/C=C\C/C=C\CCCCCCCC(=O)O` [LINOLEIC ACID], for which the activity at 20 µg/mL at Aromatase [1] amounted to 22.5%. This compound yielded an IC50 against Aromatase [2] of 48 µM. In addition, the activity at 100 µM on Aromatase [3] is 148%.

As for `CC/C=C\C/C=C\C/C=C\CCCCCCCC(=O)O` [LINOLENIC ACID], the activity at 20 µg/mL on Aromatase [1] came out at 49.5%. The same compound yielded an IC50 at Aromatase [2] of 44.2 µM. Further, the activity at 100 µM at Aromatase [3] was found to be 92.8%.

As for `CCCCCCCCCCCCCC(=O)O` [MYRISTIC ACID], the activity at 20 µg/mL at Aromatase [1] is 66.7%.

For `CCCCCCCC/C=C\CCCCCCCC(=O)O` [OLEIC ACID], the activity at 20 µg/mL at Aromatase [1] is 19.5%. This compound also yielded a half-inhibitory concentration (IC50) at Aromatase [2] of 32.7 µM. For the same compound, on Aromatase [3], the activity at 100 µM turned out to be 99.3%.

For `CCCCCCCCCCCCCCCC(=O)O` [PALMITIC ACID], the activity at 20 µg/mL at Aromatase [1] came out at 83.2%.

Turning to `CCCCCCCCCCCCCCC(=O)O` [PENTADECANOIC ACID], on Aromatase [1], the activity at 20 µg/mL was found to be 76.2%.

In the case of `CCCCCCCCCCCCCCCCCC(=O)O` [STEARIC ACID], on Aromatase [1], the activity at 20 µg/mL amounted to 89.4%.
